From ChEMBL document CHEMBL4673285, “Design, Synthesis, and Biological Evaluation of Linear Aliphatic Amine-Linked Triaryl Derivatives as Potent Small-Molecule Inhibitors of the Programmed Cell Death-1/Programmed Cell Death-Ligand 1 Interaction with Promising Antitumor Effects In Vivo” (J Med Chem, 2020)
Calls of active or inactive are those of the source. The calls are words filed in the database; no cut-off is given here.

Columns and labels:
[1] = molecular target: Programmed cell death protein 1/Programmed cell death 1 ligand 1 (Homo sapiens, UniProt Q9NZQ7); assay: Inhibition of PD1-Tag2/PD-L1-Tag1 (unknown origin) protein-protein interaction preincubated for 15 mins followed by addition of anti-Tag1-Eu3+ and anti-Tag2-XL665 measured after 2.5 hrs by HTRF assay; format: protein-complex assay
Summary of the method: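 Commercial HTRF kit. Compound incubated with PD-L1-Tag1 and PD1-Tag2 at rt for 15 min, then anti-Tag1-Eu³⁺/anti-Tag2-XL665 conjugate mix added and incubated 2.5 h at rt.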

[2] = molecular target: T1, Programmed cell death 1 ligand 1 (Homo sapiens, UniProt Q9NZQ7); assay: Binding affinity to biotinylated human AVI-PD-L1 assessed as association constant by biolayer interferometry
Summary of the method: (§1)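 Biotinylated human PD-L1/AVI at 10 μg/mL loaded on streptavidin biosensors for 300 s, then baselined. Association with compound at 20 to 0.3125 nM plus 0 nM for 180 s, then dissociation in buffer for 300 s. Data globally fitted to a 1:1 model to give ka and kdis; apparent affinity taken as their ratio.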

[3] = molecular target: T1, Programmed cell death 1 ligand 1; assay: Binding affinity to biotinylated human AVI-PD-L1 assessed as dissociation rate constant by biolayer interferometry
[4] = Cytotoxicity against human PBMC cells assessed as reduction in cell viability at 6.3 uM incubated for 24 hrs by Cell-titer glo Luminescent assay; format: cell-based
Summary of the method: (§2)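 Cells (Raji, RAW 264.7 or donor PBMCs) plated at 1 × 10⁴ per well in medium with 10% FBS. Treated for 24 h at 37 °C, 5% CO₂ with 100, 50, 25, 12.5, 6.25 or 3.125 μM compound, or buffer containing 0.2% DMSO. Viability read by CellTiter-Glo luminescence; killing rate = (1 − RLU compound/RLU control) × 100%; triplicate, mean ± SEM.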

[5] = molecular target: T1, Programmed cell death 1 ligand 1; assay: Binding affinity to human PD-L1 expressed in CHOK1 cells assessed as inhibition of PD1/PDL1 protein-protein interaction at 500 nM incubated for 30 mins by flow cytometry analysis; format: cell-based; settings: CHO-K1
Summary of the method: (§3)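 CHO-K1-hPD-L1 cells, 5 × 10⁵ per tube in PBS with 2% FBS, incubated with hPD-1/Fc (10 μg/mL final) at 4 °C for 30 min. Compound added at 500 nM final and incubated a further 30 min at 4 °C, then stained with APC anti-human IgG Fc. Percentage of hPD-1-bound cells read by flow cytometry. Blocking efficacy calculated against a no-inhibitor positive control and parental CHO-K1 negative control.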

Raji = assay: Cytotoxicity against human Raji cells assessed as reduction in cell viability at 100 uM incubated for 24 hrs by Cell-titer glo Luminescent assay; format: cell-based; summary of the method: as §2
[6] = molecular target: T1, Programmed cell death 1 ligand 1; assay: Binding affinity to biotinylated human AVI-PD-L1 by biolayer interferometry; summary of the method: as §1
[7] = Cytotoxicity against human PBMC cells assessed as reduction in cell viability up to 100 uM incubated for 24 hrs by Cell-titer glo Luminescent assay; format: cell-based; summary of the method: as §2
RAW264.7 = assay: Cytotoxicity against mouse RAW264.7 cells assessed as reduction in cell viability at 3.125 to 100 uM incubated for 24 hrs by Cell-titer glo Luminescent assay; format: cell-based; settings: raw264.7, 24 h, dose 3.125-100 µM; summary of the method: as §2
[8] = molecular target: T1, Programmed cell death 1 ligand 1; assay: Binding affinity to human PD-L1 expressed in CHOK1 cells assessed as inhibition of PD1/PDL1 protein-protein interaction at 500 nM incubated for 30 mins by flow cytometry analysis relative to control; format: cell-based; settings: CHO-K1; summary of the method: as §3
[9] = molecular target: T1, Programmed cell death 1 ligand 1; assay: Inhibition of human PD-L1 cocultured in PBMC cells assessed as inhibition of PD1/PDL1 interaction mediated increase in IFN-gamma secretion at 0.1 uM incubated for 72 hrs by ELISA; format: cell-based
Summary of the method: (§4)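 Healthy-donor PBMCs, 1 × 10⁵ per well in RPMI 1640 with 10% FBS, stimulated with anti-CD3/anti-CD28 (1:1, 0.8 μg/mL final) plus PD-L1/Fc at 10 μg/mL final. Compound added at 0.1 or 1 μM final and cocultured 72 h at 37 °C, 5% CO₂. Supernatant IFN-γ measured by ELISA; quadruplicate, mean ± SEM.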

[10] = molecular target: T1, Programmed cell death 1 ligand 1; assay: Inhibition of human PD-L1 cocultured in PBMC cells assessed as inhibition of PD1/PDL1 interaction mediated increase in IFN-gamma secretion at 1 uM incubated for 72 hrs by ELISA relative to control; format: cell-based; summary of the method: as §4
[11] = molecular target: T1, Programmed cell death 1 ligand 1; assay: Binding affinity to human Fc-tagged PDL1 at 500 nM measured after 600 sec by biolayer interferometry
[12] = molecular target: T1, Programmed cell death 1 ligand 1; assay: Inhibition of human PD-L1 cocultured in PBMC cells assessed as inhibition of PD1/PDL1 interaction mediated increase in IFN-gamma secretion at 1 uM incubated for 72 hrs by ELISA; format: cell-based; summary of the method: as §4
[13] = molecular target: CD27 antigen (Homo sapiens) (UniProt P26842); assay: Binding affinity to human Fc-tagged CD27 at 500 nM measured after 600 sec by biolayer interferometry
[14] = molecular target: Programmed cell death protein 1 (Homo sapiens) (UniProt Q15116); assay: Binding affinity to human Fc-tagged PD1 at 500 nM measured after 600 sec by biolayer interferometry
[15] = molecular target: T2, Lymphocyte activation gene 3 protein (Homo sapiens) (UniProt P18627); assay: Binding affinity to human Fc-tagged LAG3 at 500 nM measured after 600 sec by biolayer interferometry
T2 sequence (whole entry): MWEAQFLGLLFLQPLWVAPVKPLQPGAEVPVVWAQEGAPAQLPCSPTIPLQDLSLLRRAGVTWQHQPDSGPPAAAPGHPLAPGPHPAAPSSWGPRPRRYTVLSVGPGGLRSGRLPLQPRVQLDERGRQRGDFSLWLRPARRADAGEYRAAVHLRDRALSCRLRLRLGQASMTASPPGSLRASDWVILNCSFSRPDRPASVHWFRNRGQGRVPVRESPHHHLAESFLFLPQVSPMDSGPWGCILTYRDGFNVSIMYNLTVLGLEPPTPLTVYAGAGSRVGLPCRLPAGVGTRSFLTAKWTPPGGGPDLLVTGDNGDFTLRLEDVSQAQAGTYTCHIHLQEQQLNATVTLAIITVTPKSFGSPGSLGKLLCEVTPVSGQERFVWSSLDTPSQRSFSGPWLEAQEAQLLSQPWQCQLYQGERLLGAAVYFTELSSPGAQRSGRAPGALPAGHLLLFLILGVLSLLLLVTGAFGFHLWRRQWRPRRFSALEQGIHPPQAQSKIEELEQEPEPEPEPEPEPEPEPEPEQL

[16] = molecular target: Leukocyte surface antigen CD47 (Homo sapiens) (UniProt Q08722); assay: Binding affinity to human Fc-tagged CD47 at 500 nM measured after 600 sec by biolayer interferometry
[17] = molecular target: Hepatitis A virus cellular receptor 2 (Homo sapiens) (UniProt Q8TDQ0); assay: Binding affinity to human Fc-tagged TIM3 at 500 nM measured after 600 sec by biolayer interferometry
[18] = molecular target: T3, Programmed cell death 1 ligand 2 (Homo sapiens) (UniProt Q9BQ51); assay: Binding affinity to human Fc-tagged PDL2 at 500 nM measured after 600 sec by biolayer interferometry
T3 sequence (whole entry): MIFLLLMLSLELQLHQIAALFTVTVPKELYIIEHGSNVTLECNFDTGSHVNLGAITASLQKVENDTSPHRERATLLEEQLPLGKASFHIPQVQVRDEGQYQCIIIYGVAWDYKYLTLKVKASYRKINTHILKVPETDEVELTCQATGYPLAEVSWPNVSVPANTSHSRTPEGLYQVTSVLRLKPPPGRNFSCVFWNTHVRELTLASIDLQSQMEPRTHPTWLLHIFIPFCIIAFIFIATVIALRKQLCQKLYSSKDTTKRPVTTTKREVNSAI

T1 sequence (Q9NZQ7 whole entry): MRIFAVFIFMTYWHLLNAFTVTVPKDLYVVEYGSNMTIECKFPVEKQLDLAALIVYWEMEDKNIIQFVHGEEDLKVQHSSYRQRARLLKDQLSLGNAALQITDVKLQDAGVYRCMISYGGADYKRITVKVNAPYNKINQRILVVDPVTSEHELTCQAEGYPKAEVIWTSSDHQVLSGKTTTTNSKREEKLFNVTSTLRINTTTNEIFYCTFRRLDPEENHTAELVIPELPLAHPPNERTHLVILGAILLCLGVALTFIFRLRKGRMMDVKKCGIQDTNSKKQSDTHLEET
Chain of Programmed cell death protein 1/Programmed cell death 1 ligand 1 (Q15116 whole entry): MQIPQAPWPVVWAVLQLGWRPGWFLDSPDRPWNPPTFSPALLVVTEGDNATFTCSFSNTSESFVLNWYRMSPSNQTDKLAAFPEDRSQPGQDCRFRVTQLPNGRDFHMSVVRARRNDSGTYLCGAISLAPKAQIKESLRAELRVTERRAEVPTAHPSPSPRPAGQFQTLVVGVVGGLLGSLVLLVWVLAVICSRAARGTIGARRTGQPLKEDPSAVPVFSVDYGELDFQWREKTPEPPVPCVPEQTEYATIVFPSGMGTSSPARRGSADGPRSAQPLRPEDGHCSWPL
Chain of Programmed cell death protein 1/Programmed cell death 1 ligand 1 (Q9NZQ7 whole entry): as the sequence (Q9NZQ7 whole entry) above
Chain of CD27 antigen (Homo sapiens) (P26842 whole entry): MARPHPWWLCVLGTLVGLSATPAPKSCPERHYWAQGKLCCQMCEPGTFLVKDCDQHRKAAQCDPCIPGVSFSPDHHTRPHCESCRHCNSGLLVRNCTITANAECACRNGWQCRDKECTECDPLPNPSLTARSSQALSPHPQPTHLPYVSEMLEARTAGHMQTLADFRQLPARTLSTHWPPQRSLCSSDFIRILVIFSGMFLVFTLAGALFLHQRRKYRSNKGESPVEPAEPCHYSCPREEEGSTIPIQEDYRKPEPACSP
Chain of Hepatitis A virus cellular receptor 2 (Homo sapiens) (Q8TDQ0 whole entry): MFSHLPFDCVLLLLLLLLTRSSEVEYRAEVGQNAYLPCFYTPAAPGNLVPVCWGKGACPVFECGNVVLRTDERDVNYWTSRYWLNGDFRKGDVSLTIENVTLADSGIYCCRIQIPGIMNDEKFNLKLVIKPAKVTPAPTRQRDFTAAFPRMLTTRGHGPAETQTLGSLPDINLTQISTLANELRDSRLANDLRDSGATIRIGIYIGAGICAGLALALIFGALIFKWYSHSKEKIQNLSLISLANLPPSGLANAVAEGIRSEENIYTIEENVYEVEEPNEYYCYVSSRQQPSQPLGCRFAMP
Chain of Programmed cell death protein 1 (Homo sapiens) (Q15116 whole entry): as the sequence (Q15116 whole entry) above
Chain of Leukocyte surface antigen CD47 (Homo sapiens) (Q08722 whole entry): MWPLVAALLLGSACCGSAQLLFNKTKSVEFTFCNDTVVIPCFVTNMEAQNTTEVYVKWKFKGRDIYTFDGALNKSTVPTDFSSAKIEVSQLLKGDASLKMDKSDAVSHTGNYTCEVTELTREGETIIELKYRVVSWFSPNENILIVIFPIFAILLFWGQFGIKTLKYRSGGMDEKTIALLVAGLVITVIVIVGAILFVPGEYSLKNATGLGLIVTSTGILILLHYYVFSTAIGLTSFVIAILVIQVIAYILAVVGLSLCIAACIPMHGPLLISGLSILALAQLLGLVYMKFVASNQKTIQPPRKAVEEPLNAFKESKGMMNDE

Compound `N#Cc1cccc(COc2cc(NCc3cccc(-c4ccccc4)c3Br)ccc2CN[C@H](CO)C(=O)O)c1` has an IC50 [1] of 637 nM.

With `Cc1c(CNc2cc(OCc3cncc(C#N)c3)c(CN[C@H](CO)C(=O)O)cc2Cl)cccc1-c1ccccc1` the IC50 [1] was 26 nM.

For `COc1cc(NCc2cccc(-c3ccccc3)c2C)c(C)cc1CN[C@H](CO)C(=O)O`, the IC50 [1] was 253 nM.

For `Cc1c(CNc2ccc(CN[C@H](CO)C(=O)O)c(OCc3cncc(C#N)c3)c2)cccc1-c1ccccc1`, the association rate constant (kon) [2] was 8.49 10^5/M/s, the koff [3] was 2.51 10^-4/s and the Activity [4] was “Non-Toxic”. The Activity [5] was “Active”, the Activity (Raji) was “Non-Toxic” and the Dissociation constant (KD) [6] was 2.96 10^-10M. For the same compound, the Activity [7] was “Non-Toxic”, the Activity (RAW264.7) was “Non-Toxic” and the Efficacy [8] was 95.9%. For the same compound, the inhibition [9] was “inactive” and the inhibition [10] was 42.5%.

For `COc1cc(NCc2cccc(-c3ccccc3)c2C)c(Cl)cc1CN[C@H](CO)C(=O)O`, the association rate constant (kon) [2] was 1.29 10^6/M/s, the koff [3] was 6.64 10^-4/s and the Activity [4] was “Non-Toxic”. The Activity [5] was “Active”, the Dissociation constant (KD) [6] was 5.15 10^-10M and the Activity [7] was “Non-Toxic”. The Activity (RAW264.7) was “Non-Toxic”, the Efficacy [8] was 98.6% and the inhibition [9] was “inactive”. For the same compound, the inhibition [10] was 40.9%.

For `Cc1cc(CN[C@H](CO)C(=O)O)c(OCc2cncc(C#N)c2)cc1NCc1cccc(-c2ccc3c(c2)OCCO3)c1C`, the IC50 [1] was 44 nM.

In the case of `Cc1cc(NCc2cccc(-c3ccccc3)c2C)cc(OCc2cccc(C#N)c2)c1CN[C@H](CO)C(=O)O`, the IC50 [1] is reported as 363 nM.

Work on `Cc1cc(CN[C@H](CCO)C(=O)O)c(OCc2cncc(C#N)c2)cc1NCc1cccc(-c2ccccc2)c1C` yielded an IC50 [1] of 36 nM.

In the case of `N#Cc1cncc(COc2cc(NCc3cccc(-c4ccccc4)c3Br)ccc2CN[C@H](CO)C(=O)O)c1`, the IC50 [1] is reported as 206 nM.

`Cc1c(CNc2cc(OCc3cncc(C#N)c3)c(CN[C@H](CO)C(=O)O)cc2Cl)cccc1-c1ccc2c(c1)OCCO2` showed an IC50 [1] of 131 nM.

For `Cc1c(CNc2ccc(CN[C@H](CO)C(=O)O)c(OCc3cccc(C#N)c3)c2)cccc1-c1ccccc1`, the association rate constant (kon) [2] was 6.51 10^5/M/s, the koff [3] was 1.18 10^-3/s and the Activity [4] was “Non-Toxic”. For the same compound, the Activity [5] was “Active”, the Activity [11] was “Active” and the inhibition [12] was “inactive”. For the same compound, the Activity (Raji) was “Non-Toxic”, the Activity [13] was “inactive” and the Activity [14] was “inactive”. The Dissociation constant (KD) [6] was 1.81 10^-9M, the Activity [7] was “Non-Toxic” and the Activity [15] was “inactive”. For the same compound, the Activity (RAW264.7) was “Non-Toxic”, the Activity [16] was “inactive” and the Activity [17] was “inactive”. The Activity [18] was “inactive”, the Efficacy [8] was 96.1% and the inhibition [9] was “inactive”.

With `Cc1cc(CN[C@H](CO)C(=O)O)c(OCc2cncc(C#N)c2)cc1NCc1cccc(-c2ccccc2)c1Br` the IC50 [1] was 31 nM.

With `Cc1cc(NCc2cccc(-c3ccccc3)c2C)cc(OCc2cncc(C#N)c2)c1CN[C@H](CO)C(=O)O` the IC50 [1] was 436 nM.

In the case of `Cc1c(CN(C)c2ccc(CN[C@H](CO)C(=O)O)c(OCc3cccc(C#N)c3)c2)cccc1-c1ccccc1`, the IC50 [1] is reported as over 100000 nM.

`Cc1cc(CN[C@H](CO)C(=O)O)c(OCc2ccccc2)cc1NCc1cccc(-c2ccccc2)c1C` showed an IC50 [1] of 2580 nM.

With `Cc1cc(CN[C@@H](CO)C(=O)O)c(OCc2cncc(C#N)c2)cc1NCc1cccc(-c2ccccc2)c1C` the IC50 [1] was 23 nM.

Work on `Cc1cc(CN2C[C@@H](O)CC2=O)c(OCc2cncc(C#N)c2)cc1NCc1cccc(-c2ccccc2)c1C` yielded an IC50 [1] of 1330 nM.
